ChEMBL document CHEMBL1152843, “Synthesis of new series of 5,6-dihydro-4H-1,2-oxazines via hetero Diels-Alder reaction and evaluation of antimicrobial activity” (2009)
Values after ≈ are worked out from the molar mass of the structure shown.

What was measured:
Assay type in all cases: functional
Escherichia coli [1] = assay: Antibacterial activity against Escherichia coli MTCC 443 at 20 ug after 24 hrs by cup diffusion method; settings: MTCC 443, 24 h, read-out: IZ
How it was run: (§1)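 Agar cup diffusion. Plates of sterile medium in 9 cm dishes were seeded with 1 × 10⁵ cfu of bacteria, with the suspension adjusted to at least 1 × 10⁵ cfu/ml in nutrient broth. Compound in DMF was placed in 5 mm cups and pre-diffused for 1 h. Plates were incubated at 37 °C for 24 h and the inhibition zone measured in mm. DMF served as negative control.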

Fusarium verticillioides [2] = assay: Antifungal activity against Fusarium moniliforme after 48 hrs by cup diffusion method
Aspergillus niger [3] = assay: Antifungal activity against Aspergillus niger after 48 hrs by cup diffusion method
Escherichia coli [4] = assay: Antibacterial activity against Escherichia coli MTCC 443 after 24 hrs by cup diffusion method; settings: MTCC 443, 24 h
Pseudomonas aeruginosa [5] = assay: Antibacterial activity against Pseudomonas aeruginosa MTCC 1688 at 20 ug after 24 hrs by cup diffusion method; settings: MTCC 1688, 24 h, read-out: IZ; how it was run: as §1
Fusarium verticillioides [6] = assay: Antifungal activity against Fusarium moniliforme at 20 ug after 48 hrs by cup diffusion method; settings: read-out: IZ
How it was run: (§2)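 Cup diffusion on 9 cm plates seeded with 1 × 10⁶ cfu of fungi, with spores adjusted to at least 1 × 10⁶ cfu/ml in potato dextrose broth. Compound in DMF was placed in 5 mm agar cups and left 1 h to diffuse. Plates were incubated at 28 °C for 48 h and the inhibition zone read in mm. DMF was the negative control.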

Staphylococcus aureus [7] = assay: Antibacterial activity against Staphylococcus aureus MTCC 737 at 20 ug after 24 hrs by cup diffusion method; settings: MTCC 737, 24 h, read-out: IZ; how it was run: as §1
Klebsiella pneumoniae [8] = assay: Antibacterial activity against Klebsiella pneumoniae […] after 24 hrs by cup diffusion method
Fusarium oxysporum [9] = assay: Antifungal activity against Fusarium oxysporum after 48 hrs by cup diffusion method
Aspergillus flavus [10] = assay: Antifungal activity against Aspergillus flavus at 20 ug after 48 hrs by cup diffusion method; settings: read-out: IZ; how it was run: as §2
Klebsiella pneumoniae [11] = assay: Antibacterial activity against Klebsiella pneumoniae […] at 20 ug after 24 hrs by cup diffusion method; settings: read-out: IZ; how it was run: as §1
Staphylococcus aureus [12] = assay: Antibacterial activity against Staphylococcus aureus MTCC 737 after 24 hrs by cup diffusion method; settings: MTCC 737, 24 h
Aspergillus niger [13] = assay: Antifungal activity against Aspergillus niger at 20 ug after 48 hrs by cup diffusion method; settings: read-out: IZ; how it was run: as §2
Pseudomonas aeruginosa [14] = assay: Antibacterial activity against Pseudomonas aeruginosa MTCC 1688 after 24 hrs by cup diffusion method; settings: MTCC 1688, 24 h
Aspergillus flavus [15] = assay: Antifungal activity against Aspergillus flavus after 48 hrs by cup diffusion method
Fusarium oxysporum [16] = assay: Antifungal activity against Fusarium oxysporum at 20 ug after 48 hrs by cup diffusion method; settings: read-out: IZ; how it was run: as §2

Row | SMILES | zone of inhibition at 20 µg/disc (Escherichia coli [1]) [mm] | MIC (Fusarium verticillioides [2]) [µg/mL] | MIC (Aspergillus niger [3]) [µg/mL] | MIC (Escherichia coli [4]) [µg/mL] | zone of inhibition at 20 µg/disc (Pseudomonas aeruginosa [5]) [mm] | zone of inhibition at 20 µg/disc (Fusarium verticillioides [6]) [mm] | zone of inhibition at 20 µg/disc (Staphylococcus aureus [7]) [mm] | MIC (Klebsiella pneumoniae [8]) [µg/mL] | MIC (Fusarium oxysporum [9]) [µg/mL] | zone of inhibition at 20 µg/disc (Aspergillus flavus [10]) [mm] | zone of inhibition at 20 µg/disc (Klebsiella pneumoniae [11]) [mm] | MIC (Staphylococcus aureus [12]) [µg/mL] | zone of inhibition at 20 µg/disc (Aspergillus niger [13]) [mm] | MIC (Pseudomonas aeruginosa [14]) [µg/mL] | MIC (Aspergillus flavus [15]) [µg/mL] | zone of inhibition at 20 µg/disc (Fusarium oxysporum [16]) [mm]
1 | OCC1CCC(c2ccc3c(c2)CCC3)=NO1 (stereo unspecified) | 10.5 | 35 (≈ 151 µM) | 30 (≈ 130 µM) | 35 (≈ 151 µM) | 13.7 | 13.7 | 10.7 | 25 (≈ 108 µM) | 25 (≈ 108 µM) | 9.83 | 17.7 | 20 (≈ 86.5 µM) | 7.66 | 20 (≈ 86.5 µM) | 30 (≈ 130 µM) | 18.8
2 | Cc1ccc(C2=NOC(CO)CC2)cc1 (stereo unspecified) | 8.83 | 30 (≈ 146 µM) | 35 (≈ 171 µM) | 35 (≈ 171 µM) | 10.8 | 15.8 | 7.5 | 30 (≈ 146 µM) | 25 (≈ 122 µM) | 12.5 | 19.8 | 25 (≈ 122 µM) | 11.5 | 25 (≈ 122 µM) | 30 (≈ 146 µM) | 19.8
3 | COc1ccc(C2=NOC(C#N)CC2)cc1OC (stereo unspecified) | 10.5 | 30 (≈ 122 µM) | 35 (≈ 142 µM) | 25 (≈ 102 µM) | 24.5 | 12.8 | 15.5 | 15 (≈ 60.9 µM) | 30 (≈ 122 µM) | 10.5 | 7.75 | 15 (≈ 60.9 µM) | 11.5 | 10 (≈ 40.6 µM) | 35 (≈ 142 µM) | 15.5
4 | COc1ccc(C2=NOC(Cc3ccc4c(c3)OCO4)CC2)cc1 (stereo unspecified) | 21.8 | 35 (≈ 108 µM) | 35 (≈ 108 µM) | 25 (≈ 76.8 µM) | 31.8 | 12.8 | 21.7 | 15 (≈ 46.1 µM) | 35 (≈ 108 µM) | 9.66 | 19.7 | 15 (≈ 46.1 µM) | 10.7 | 20 (≈ 61.5 µM) | 40 (≈ 123 µM) | 16.8
5 | COc1ccc(C2=NOC(C#N)CC2)cc1 (stereo unspecified) | 10.2 | 35 (≈ 162 µM) | 40 (≈ 185 µM) | 25 (≈ 116 µM) | 12.2 | 13.4 | 9.5 | 15 (≈ 69.4 µM) | 30 (≈ 139 µM) | 8.5 | 6.66 | 10 (≈ 46.2 µM) | 9.5 | 15 (≈ 69.4 µM) | 35 (≈ 162 µM) | 18.5
6 | Cc1ccc(C2=NOC(CCl)CC2)cc1 (stereo unspecified) | 15.7 | 10 (≈ 44.7 µM) | 15 (≈ 67.1 µM) | 20 (≈ 89.4 µM) | 11.5 | 17.7 | 16.7 | 15 (≈ 67.1 µM) | 15 (≈ 67.1 µM) | 14.5 | 16.5 | 10 (≈ 44.7 µM) | 13.8 | 15 (≈ 67.1 µM) | 15 (≈ 67.1 µM) | 20.8
7 | Cc1ccc(C2=NOC(CCl)CC2)cc1C (stereo unspecified) | 14.8 | 20 (≈ 84.1 µM) | 15 (≈ 63.1 µM) | 20 (≈ 84.1 µM) | 17.6 | 11.5 | 20.7 | 15 (≈ 63.1 µM) | 10 (≈ 42.1 µM) | 9.5 | 15.8 | 10 (≈ 42.1 µM) | 8.5 | 15 (≈ 63.1 µM) | 15 (≈ 63.1 µM) | 20.7
8 | Cc1ccc(C2=NOC(Cc3ccc4c(c3)OCO4)CC2)cc1 (stereo unspecified) | 10.7 | 20 (≈ 64.6 µM) | 20 (≈ 64.6 µM) | 25 (≈ 80.8 µM) | 11.2 | 19.5 | 12.8 | 20 (≈ 64.6 µM) | 10 (≈ 32.3 µM) | 17.8 | 19.7 | 15 (≈ 48.5 µM) | 15.7 | 20 (≈ 64.6 µM) | 15 (≈ 48.5 µM) | 24.5
9 | CCOC(=O)C1CCC(c2ccc(OC)c(OC)c2)=NO1 (stereo unspecified) | 14.7 | 30 (≈ 102 µM) | 35 (≈ 119 µM) | 30 (≈ 102 µM) | 25.7 | 11.7 | 16.5 | 20 (≈ 68.2 µM) | 35 (≈ 119 µM) | 9.66 | 20.7 | 15 (≈ 51.1 µM) | 8 | 15 (≈ 51.1 µM) | 35 (≈ 119 µM) | 16.7
10 | COc1ccc(C2=NOC(CO)CC2)cc1OC (stereo unspecified) | 8.5 | 35 (≈ 139 µM) | 40 (≈ 159 µM) | 35 (≈ 139 µM) | 10.5 | 10.8 | 7.66 | 25 (≈ 99.5 µM) | 30 (≈ 119 µM) | 8.5 | 14.5 | 20 (≈ 79.6 µM) | 7.83 | 20 (≈ 79.6 µM) | 40 (≈ 159 µM) | 16.5
11 | ClCC1CCC(c2ccc3c(c2)CCC3)=NO1 (stereo unspecified) | 11.8 | 20 (≈ 80.1 µM) | 15 (≈ 60.1 µM) | 20 (≈ 80.1 µM) | 34.5 | 34.5 | 13.5 | 15 (≈ 60.1 µM) | 10 (≈ 40 µM) | 32.8 | 25.8 | 10 (≈ 40 µM) | 28.8 | 15 (≈ 60.1 µM) | 10 (≈ 40 µM) | 38.5
